Molecules are shown by their SMILES. In brackets after ≈: the same amount, converted by molar mass. Activity calls are given as the source filed them. The rule behind the calls is not given here. Some results are limits rather than exact numbers.

Experimental findings from ChEMBL document CHEMBL3817745, “Structure-Activity Relationship for the 4(3H)-Quinazolinone Antibacterials” (J Med Chem, 2016) are described below.

Series [1] concerns Staphylococcus aureus. Put plainly: Antibacterial activity against Staphylococcus aureus COL expressing pbpA antisense plasmid assessed as increase in zone of inhibition after 18 to 20 hrs in presence of xylose. The format is functional, organism-based. The essentials: (§1)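 MRSA COL strains carrying pbpA, pbp2, mecA or pbp3 under antisense control were grown overnight on agar with 34 μg/mL chloramphenicol. Molten chloramphenicol agar with 0 or 50 mM xylose was seeded at 1×10^7 CFU/mL and set. Compound (10 μL) was spotted on the agar, and plates were incubated 36 °C for 18–20 h. Susceptibility with and without xylose induction was compared.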

Series [2] has as its system Staphylococcus aureus. Put plainly: Antibacterial activity against Staphylococcus aureus COL expressing pbp2a antisense plasmid assessed as increase in zone of inhibition after 18 to 20 hrs in presence of xylose. The format is functional, organism-based. In a few lines: as §1
Series [3] relates to Staphylococcus aureus. Put plainly: Antibacterial activity against Staphylococcus aureus COL expressing pbp2 antisense plasmid assessed as increase in zone of inhibition after 18 to 20 hrs in presence of xylose. The format is functional, organism-based. In a few lines: as §1
Series [4] deals with Staphylococcus aureus. Put plainly: Antibacterial activity against Staphylococcus aureus COL expressing pbp3 antisense plasmid assessed as increase in zone of inhibition after 18 to 20 hrs in presence of xylose. The format is functional, organism-based. In a few lines:
as §1

For series [5], the system named is Staphylococcus aureus. Kind of series: Antibacterial activity against vancomycin/methicillin-resistant Staphylococcus aureus VRS1 clinical isolate incubated for 16 to 20 hrs by microdilution method. The format is functional. On the technique in general: Dilution methods test growth across graded concentrations, often in twofold steps.
Series [6] deals with Staphylococcus aureus. Put plainly: Antibacterial activity against vancomycin/methicillin-resistant Staphylococcus aureus VRS2 clinical isolate incubated for 16 to 20 hrs by microdilution method. The format is functional.
Series [7] has as its system Staphylococcus epidermidis. Kind of series: Antibacterial activity against Staphylococcus epidermidis ATCC 35547 incubated for 16 to 20 hrs by microdilution method. The format is functional. In a few lines: (§2)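 CLSI broth microdilution. 2-fold serial dilutions were made in cation-adjusted Mueller–Hinton broth, with 5% lysed horse blood added for Streptococcus strains, in triplicate. Inoculum 5×10^5 CFU/mL. Plates incubated 36 °C for 16–20 h. MIC taken as the lowest concentration visibly inhibiting growth.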

A further series has as its system Streptococcus oralis. Put plainly: Antibacterial activity against Streptococcus oralis ATCC 9811 incubated for 16 to 20 hrs by microdilution method. The format is functional. In a few lines: as §2
Another series deals with Streptococcus pyogenes. Put plainly: Antibacterial activity against Streptococcus pyogenes ATCC 49399 incubated for 16 to 20 hrs by microdilution method. The format is functional. In a few lines: as §2
In the next series the test system is Bacillus cereus. Kind of series: Antibacterial activity against Bacillus cereus ATCC 13061 incubated for 16 to 20 hrs by microdilution method. The format is functional. The essentials:
as §2

Series [8] deals with Staphylococcus aureus. Kind of series: Antibacterial activity against methicillin-susceptible Staphylococcus aureus ATCC 29213 incubated for 16 to 20 hrs by microdilution method. The format is functional.
In series [9] the test system is Mus musculus. Kind of series: AUC (0 to last) in ICR mouse peritonitis model infected with methicillin resistant Staphylococcus aureus ATCC 27660 at 10 mg/kg, iv administered as single dose measured up to 8 hrs by UPLC analysis. The format is ADME, organism-based. Conditions: in vivo, 8 h. Also on record: dose 10 mg/kg, time 0 - last, route intravenous. In a few lines:
(§3)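 Fast PK: female ICR mice (n = 2 per time point) given single tail-vein iv injection at 5, 10 or 20 mg/kg in 25% DMSO/65% propylene glycol/10% water (2.5, 5 or 10 mg/mL); terminal cardiac blood at 5 min, 40 min, 2, 4, 8 h; plasma analysed by UPLC with internal standard calibration.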

The test system of another series is HepG2. Kind of series: Cytotoxicity against human HepG2 cells incubated for 16 hrs by XTT assay. The format is cell-based. Conditions: HepG2, 16 h. In a few lines: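 HepG2 cells were tested with an XTT viability read-out, in triplicate. IC50 was obtained by nonlinear regression.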
In general terms: Formazan colour is commonly taken as a measure of viable cells.

A short description of series [10]: Hemolytic activity against human RBC at 64 ug/ml relative to control. The format is ADME, cell-based, Erythrocyte. Conditions: erythrocyte. In a few lines: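 Hemolysis was measured at a fixed 64 μg/mL on a 10% red-cell suspension from heparinized human blood. Triton-X served as the positive control, and results are given as percent hemolysis.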
The next series concerns Enterococcus faecium. Kind of series: Antibacterial activity against Enterococcus faecium NCTC 7171 incubated for 16 to 20 hrs by microdilution method. The format is functional. In a few lines: as §2
The subject of a further series is Klebsiella pneumoniae. Kind of series: Antibacterial activity against Klebsiella pneumoniae ATCC 700603 incubated for 16 to 20 hrs by microdilution method. The format is functional. The essentials:
as §2

In a further series the test system is Acinetobacter baumannii. Kind of series: Antibacterial activity against Acinetobacter baumannii ATCC 17961 incubated for 16 to 20 hrs by microdilution method. The format is functional. The essentials: as §2
Another series concerns Pseudomonas aeruginosa. Kind of series: Antibacterial activity against Pseudomonas aeruginosa […] incubated for 16 to 20 hrs by microdilution method. The format is functional. The essentials: as §2
For the next series, the system named is Escherichia coli. Kind of series: Antibacterial activity against Escherichia coli ATCC 25922 incubated for 16 to 20 hrs by microdilution method. The format is functional. In a few lines:
as §2

The subject of another series is Klebsiella aerogenes. Put plainly: Antibacterial activity against Enterobacter aerogenes ATCC 35029 incubated for 16 to 20 hrs by microdilution method. The format is functional. The essentials:
as §2

The subject of series [11] is Mus musculus. Kind of series: AUC (0 to last) in ICR mouse peritonitis model infected with methicillin resistant Staphylococcus aureus ATCC 27660 at 5 mg/kg, iv administered as single dose measured up to 8 hrs by UPLC analysis. To be noted: in vivo. Also on record: dose 5 mg/kg, route intravenous, time 0 - last. The format is ADME, organism-based. In a few lines:
as §3

The test system of series [12] is Staphylococcus aureus. Put plainly: Antibacterial activity against mecA-positive methicillin/oxacillin/tetracycline-resistant Staphylococcus aureus ATCC 27660 incubated for 16 to 20 hrs by microdilution method. The format is functional.
In series [13] the test system is Staphylococcus aureus. Put plainly: Antibacterial activity against mecA-positive multidrug resistant Staphylococcus aureus COL NRS100 incubated for 16 to 20 hrs by microdilution method. The format is functional.
The test system of series [14] is Staphylococcus aureus. Put plainly: Antibacterial activity against mecA-positive multidrug resistant Staphylococcus aureus NRS119 incubated for 16 to 20 hrs by microdilution method. The format is functional.
Series [15] relates to Staphylococcus aureus. Kind of series: Antibacterial activity against mecA-positive multidrug resistant Staphylococcus aureus NRS120 incubated for 16 to 20 hrs by microdilution method. The format is functional.
For series [16], the system named is Staphylococcus haemolyticus. Put plainly: Antibacterial activity against Staphylococcus haemolyticus ATCC 29970 incubated for 16 to 20 hrs by microdilution method. The format is functional.
The next series concerns Bacillus licheniformis. Kind of series: Antibacterial activity against Bacillus licheniformis ATCC 12759 incubated for 16 to 20 hrs by microdilution method. The format is functional. The essentials: as §2
For series [17], the system named is Enterococcus faecalis. Kind of series: Antibacterial activity against methicillin-susceptible Enterococcus faecalis ATCC 29212 incubated for 16 to 20 hrs by microdilution method. The format is functional. In a few lines:
as §2

Series [18] has as its system Enterococcus faecalis. Put plainly: Antibacterial activity against vancomycin-resistant Enterococcus faecalis 99 clinical isolate incubated for 16 to 20 hrs by microdilution method. The format is functional.

Regarding `CCO/N=C(\C(=O)N[C@@H]1C(=O)N2C(C(=O)[O-])=C(Sc3nc(-c4cc[n+](C)cc4)cs3)CS[C@H]12)c1nsc(NP(=O)(O)O)n1`, the outcome in the series on Staphylococcus aureus [1], in the series with Staphylococcus aureus [2], in the series on Staphylococcus aureus [3] and in the series on Staphylococcus aureus [4] was Active.

For `CN[C@@H](CC(C)C)C(=O)N[C@H]1C(=O)N[C@@H](CC(N)=O)C(=O)N[C@H]2C(=O)N[C@H]3C(=O)N[C@H](C(=O)N[C@@H](C(=O)O)c4cc(O)cc(O)c4-c4cc3ccc4O)[C@H](O)c3ccc(c(Cl)c3)Oc3cc2cc(c3O[C@H]2O[C@@H](CO)[C@H](O)[C@@H](O)[C@@H]2O[C@@H]2C[C@@](C)(N)[C@@H](O)[C@@H](C)O2)Oc2ccc(cc2Cl)[C@H]1O`, the minimal inhibitory concentration (MIC) with Staphylococcus aureus [5] amounted to 512 µg/mL (≈ 353 µM); with Staphylococcus aureus [6] it was 64 µg/mL (≈ 44.2 µM); in [7] it was 16 µg/mL (≈ 11 µM); against Streptococcus oralis, 0.5 µg/mL (≈ 0.345 µM); against Streptococcus pyogenes it was 0.5 µg/mL (≈ 0.345 µM); with Bacillus cereus it was 1 µg/mL (≈ 0.69 µM).

Take `CS(=O)(=O)Nc1cccc(-n2c(/C=C/c3ccc(F)cc3)nc3ccccc3c2=O)c1`: the MIC is 0.125 µg/mL (≈ 0.287 µM) against Staphylococcus aureus [8]; at least 8 µg/mL against Enterococcus faecium; at least 16 µg/mL with Klebsiella pneumoniae; at least 16 µg/mL against Acinetobacter baumannii; at least 16 µg/mL against Pseudomonas aeruginosa; at least 16 µg/mL with Escherichia coli. This molecule also registered an MIC against Klebsiella aerogenes of at least 16 µg/mL. The same molecule came in with an AUClast in the series with Mus musculus [9] of 819 µg·min/mL. In addition, the IC50 in the series on HepG2 was 66 µg/mL (≈ 152 µM). The molecule further registered an Activity in series [10] of under 1%.

With `CS(=O)(=O)Nc1cccc(-n2c(/C=C/c3ccc(C#N)cc3)nc3ccccc3c2=O)c1`, the minimal inhibitory concentration (MIC) was found to be 0.004 µg/mL (≈ 0.00904 µM) against Staphylococcus aureus [8]; 0.25 µg/mL (≈ 0.565 µM) against Staphylococcus aureus [12]; 0.5 µg/mL (≈ 1.13 µM) in the series with Staphylococcus aureus [13]; 0.5 µg/mL (≈ 1.13 µM) in the series on Staphylococcus aureus [14]; 0.25 µg/mL (≈ 0.565 µM) with Staphylococcus aureus [15]; 0.5 µg/mL (≈ 1.13 µM) against Staphylococcus aureus [5]. Further, the minimal inhibitory concentration (MIC) against Staphylococcus aureus [6] was 0.125 µg/mL (≈ 0.282 µM); in series [7], 0.125 µg/mL (≈ 0.282 µM); in series [16], 0.125 µg/mL (≈ 0.282 µM); against Streptococcus oralis, over 128 µg/mL; in the series on Streptococcus pyogenes, over 128 µg/mL; with Bacillus cereus it was over 128 µg/mL. Also, the MIC against Bacillus licheniformis is over 128 µg/mL; against Enterococcus faecalis [17], over 128 µg/mL; against Enterococcus faecalis [18], 128 µg/mL (≈ 289 µM); in the series with Enterococcus faecium, over 128 µg/mL; in the series on Klebsiella pneumoniae, at least 16 µg/mL; with Acinetobacter baumannii, at least 16 µg/mL. The MIC with Pseudomonas aeruginosa, in the series with Escherichia coli and in the series on Klebsiella aerogenes was at least 16 µg/mL in each case. Also, in the series with Mus musculus [11], the AUClast was determined as 31 µg·min/mL. In the series with HepG2, this molecule returned an IC50 of 33.4 µg/mL (≈ 75.5 µM). Further, the Activity in series [10] is on record as under 1%.

On to `CC(=O)NCc1cccc(-n2c(/C=C/c3ccc(C#N)cc3)nc3ccccc3c2=O)c1`, for which the minimum inhibitory concentration (MIC) was 0.015 µg/mL (≈ 0.0357 µM) against Staphylococcus aureus [8]; at least 8 µg/mL in the series on Enterococcus faecium; at least 16 µg/mL against Klebsiella pneumoniae; at least 16 µg/mL against Acinetobacter baumannii; at least 16 µg/mL with Pseudomonas aeruginosa; at least 16 µg/mL in the series with Escherichia coli. The same molecule yielded an MIC with Klebsiella aerogenes of at least 16 µg/mL. For the same molecule, the AUClast in the series on Mus musculus [9] amounted to 142 µg·min/mL. The 50% inhibitory concentration (IC50) with HepG2 came to 99 µg/mL (≈ 235 µM). Besides, the Activity in series [10] was under 1%.

For orientation: MIC means the least concentration at which growth counts as inhibited. A higher MIC goes with weaker potency. Broadly, the IC50 is the midpoint of a concentration-inhibition curve. A high value points to weaker potency.
